Consider 4 molecules from ChEMBL document CHEMBL3627681, “Synthesis and biological evaluation of 1,3-diaryl pyrazole derivatives as potential antibacterial and anti-inflammatory agents” (2015).

In brackets after ≈: the same amount, converted by molar mass. Activity calls are given as the source filed them. The calls are words filed in the database; no cut-off is given here.

Experiment [1] has as its system Escherichia coli. In words: Antibacterial activity against Escherichia coli CCARM 1356 after 24 hrs by two-fold serial dilution method. The format is functional. The following applies: CCARM 1356, 24 h. The procedure, abridged: (§1)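 Broth microdilution in Mueller-Hinton broth over final concentrations of 64–0.5. Bacteria were grown to mid-log phase and diluted 1000-fold, then inoculated at 10⁵ CFU/mL. Compounds were dissolved in DMSO, with final DMSO at most 0.05%. Plates were incubated 24 h at 37 °C and growth read as absorbance at 650 nm. MIC is the concentration giving complete growth inhibition. Three independent runs.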

In experiment [2] the test system is Pseudomonas aeruginosa. Briefly: Antibacterial activity against Pseudomonas aeruginosa 2004 after 24 hrs by two-fold serial dilution method. The format is functional. The following applies: Pseudomonas aeruginosa, 2004, 24 h. The procedure, abridged:
as §1

The subject of experiment [3] is Staphylococcus aureus. Briefly: Ratio of norfloxacin MIC to compound MIC for methicillin-resistant Staphylococcus aureus CCARM 3506 after 24 hrs by two-fold serial dilution method. The format is functional.
The subject of a further experiment is Candida albicans. Briefly: Antifungal activity against Candida albicans 7535 by two-fold serial dilution method. The format is functional.
Experiment [4] relates to Mus musculus. In words: Antiinflammatory activity in mouse assessed as inhibition of xylene-induced ear edema at 50 mg/kg, po administered 3 hrs before xylene challenge relative to control. The format is functional. The procedure, abridged: (§2)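 Compound was homogenized in 0.5% CMC-Na and given orally at 50 mg/kg, 0.4 mL/20 g; controls got CMC-Na vehicle only. Xylene was applied to the ear 1, 2, 3, 4, 5 or 24 h after dosing. Edema was measured as the weight difference of 7 mm ear plugs and reported as % reduction versus vehicle controls.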

Experiment [5] deals with Staphylococcus aureus. In words: Ratio of oxacillin MIC to compound MIC for methicillin-resistant Staphylococcus aureus CCARM 3506 after 24 hrs by two-fold serial dilution method. The format is functional.
In experiment [6] the test system is Staphylococcus aureus. Briefly: Antibacterial activity against Staphylococcus aureus RN4220 after 24 hrs by two-fold serial dilution method. The format is functional. The following applies: RN4220, 24 h. The procedure, abridged: (§3)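 Broth microdilution in Mueller-Hinton broth. Bacteria grown to mid-log phase, diluted 1000-fold, and inoculated at 10⁵ CFU/mL. Test compounds in DMSO, final DMSO not above 0.05%, final concentrations 64-0.5 µg/mL. Incubation 24 h at 37 °C, growth read as absorbance at 650 nm. MIC taken as the lowest concentration giving complete growth inhibition. Run three times.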

Experiment [7] relates to Staphylococcus aureus. In words: Antibacterial activity against Staphylococcus aureus 209 after 24 hrs by two-fold serial dilution method. The format is functional. The following applies: Staphylococcus aureus, 209, 24 h. The procedure, abridged:
as §3

In experiment [8] the test system is Mus musculus. Briefly: Antiinflammatory activity in mouse assessed as inhibition of xylene-induced ear edema at 50 mg/kg, po administered 24 hrs before xylene challenge relative to control. The format is functional, organism-based. The procedure, abridged:
as §2

In experiment [9] the test system is Mus musculus. Briefly: Antiinflammatory activity in mouse assessed as inhibition of xylene-induced ear edema at 50 mg/kg, po administered 5 hrs before xylene challenge relative to control. The format is functional. The procedure, abridged: as §2
The test system of experiment [10] is Staphylococcus aureus. In words: Antibacterial activity against Staphylococcus aureus 503 after 24 hrs by two-fold serial dilution method. The format is functional. The following applies: Staphylococcus aureus, 503, 24 h. The method, boiled down: as §3
In experiment [11] the test system is Staphylococcus aureus. In words: Antibacterial activity against methicillin-resistant Staphylococcus aureus CCARM 3167 after 24 hrs by two-fold serial dilution method. The format is functional. The following applies: CCARM 3167, 24 h. The procedure, abridged: as §3
The test system of experiment [12] is Escherichia coli. Briefly: Antibacterial activity against Escherichia coli KCTC 1924 after 24 hrs by two-fold serial dilution method. The format is functional. The following applies: KCTC 1924, 24 h. The method, boiled down: as §1
Another experiment concerns Streptococcus mutans. In words: Antibacterial activity against Streptococcus mutans 3065 after 24 hrs by two-fold serial dilution method. The format is functional. The following applies: Streptococcus mutans, 3065, 24 h. The procedure, abridged:
as §1

For experiment [13], the system named is Mus musculus. Briefly: Antiinflammatory activity in mouse assessed as inhibition of xylene-induced ear edema at 50 mg/kg, po administered 4 hrs before xylene challenge relative to control. The format is functional. The procedure, abridged: as §2
Experiment [14] deals with Pseudomonas aeruginosa. In words: Antibacterial activity against Pseudomonas aeruginosa 2742 after 24 hrs by two-fold serial dilution method. The following applies: Pseudomonas aeruginosa, 2742, 24 h. The format is functional. The procedure, abridged:
as §1

For experiment [15], the system named is Staphylococcus aureus. Briefly: Antibacterial activity against quinolone-resistant Staphylococcus aureus CCARM 3519 after 24 hrs by two-fold serial dilution method. The format is functional. The following applies: CCARM 3519, 24 h. The method, boiled down: as §3
The test system of experiment [16] is Staphylococcus aureus. Briefly: Antibacterial activity against methicillin-resistant Staphylococcus aureus CCARM 3506 after 24 hrs by two-fold serial dilution method. The format is functional. The following applies: CCARM 3506, 24 h. The procedure, abridged: as §3
The next experiment has as its system Salmonella typhimurium. In words: Antibacterial activity against Salmonella typhimurium 2421 after 24 hrs by two-fold serial dilution method. The format is functional, Salmonella enterica subsp. enterica serovar Typhimurium. The following applies: Salmonella enterica, 2421, 24 h. The procedure, abridged: as §1
Experiment [17] has as its system Mus musculus. Briefly: Antiinflammatory activity in mouse assessed as inhibition of xylene-induced ear edema at 50 mg/kg, po administered 1 hr before xylene challenge relative to control. The following applies: read-out: INH. The format is functional. The procedure, abridged: as §2
The subject of experiment [18] is Mus musculus. In words: Antiinflammatory activity in mouse assessed as inhibition of xylene-induced ear edema at 50 mg/kg, ip administered 30 mins before xylene challenge relative to control. The format is functional. The method, boiled down:
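Mice received compound freshly dissolved in DMSO, 50 mg/kg ip at 0.05 mL/20 g body weight; vehicle controls got DMSO alone. After 30 min, 20 µL xylene was applied to the right ear. After a further 30 min, 7 mm plugs were cut from treated and untreated ears and edema taken as their weight difference. Result is % edema reduction versus vehicle controls.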

The test system of experiment [19] is Mus musculus. In words: Antiinflammatory activity in mouse assessed as inhibition of xylene-induced ear edema at 25 mg/kg, po administered 3 hrs before xylene challenge relative to control. The format is functional. The procedure, abridged:
(§4)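 Oral dosing-level study: compound suspended in 0.5% CMC-Na and given po at 25 or 12.5 mg/kg, 0.4 mL/20 g; vehicle controls received CMC-Na. Xylene ear challenge was applied 3 h after dosing. Edema was measured as the ear-plug weight difference and reported as % reduction versus vehicle controls.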

Experiment [20] relates to Staphylococcus aureus. Briefly: Antibacterial activity against quinolone-resistant Staphylococcus aureus CCARM 3505 after 24 hrs by two-fold serial dilution method. The following applies: CCARM 3505, 24 h. The format is functional. The procedure, abridged: as §3
For experiment [21], the system named is Mus musculus. In words: Antiinflammatory activity in mouse assessed as inhibition of xylene-induced ear edema at 12.5 mg/kg, po administered 3 hrs before xylene challenge relative to control. The format is functional. The procedure, abridged: as §4
Experiment [22] concerns Staphylococcus aureus. In words: Ratio of gatifloxacin MIC to compound MIC for quinolone-resistant Staphylococcus aureus CCARM 3505 after 24 hrs by two-fold serial dilution method. The format is functional.
Experiment [23] deals with Staphylococcus aureus. In words: Ratio of moxifloxacin MIC to compound MIC for quinolone-resistant Staphylococcus aureus CCARM 3519 after 24 hrs by two-fold serial dilution method. The format is functional.
Experiment [24] relates to Escherichia coli. Briefly: Ratio of gatifloxacin MIC to compound MIC for Escherichia coli CCARM 1356 after 24 hrs by two-fold serial dilution method. The format is functional.
In experiment [25] the test system is Staphylococcus aureus. In words: Ratio of moxifloxacin MIC to compound MIC for quinolone-resistant Staphylococcus aureus CCARM 3505 after 24 hrs by two-fold serial dilution method. The format is functional.
The subject of experiment [26] is Staphylococcus aureus. Briefly: Ratio of gatifloxacin MIC to compound MIC for quinolone-resistant Staphylococcus aureus CCARM 3519 after 24 hrs by two-fold serial dilution method. The format is functional.
Experiment [27] concerns Mus musculus. Briefly: Antiinflammatory activity in mouse assessed as inhibition of xylene-induced ear edema at 50 mg/kg, po administered 2 hrs before xylene challenge relative to control. The format is functional. The following applies: read-out: INH. The method, boiled down: as §2

In the case of `N=C(N)N/N=C/c1cn(-c2ccccc2)nc1-c1cccc(Cl)c1`, the MIC against Escherichia coli [1] is 16 µg/mL (≈ 47.2 µM); in the experiment with Pseudomonas aeruginosa [2], above 64 µg/mL; with Candida albicans, 1 µg/mL (≈ 2.95 µM); in the experiment with Staphylococcus aureus [6], 2 µg/mL (≈ 5.9 µM); with Staphylococcus aureus [7], 2 µg/mL (≈ 5.9 µM); against Staphylococcus aureus [10], 2 µg/mL (≈ 5.9 µM). The MIC in the experiment with Staphylococcus aureus [11] is 1 µg/mL (≈ 2.95 µM); against Escherichia coli [12], 1 µg/mL (≈ 2.95 µM); against Streptococcus mutans, 8 µg/mL (≈ 23.6 µM); against Pseudomonas aeruginosa [14], above 64 µg/mL; in the experiment on Staphylococcus aureus [15] it was 2 µg/mL (≈ 5.9 µM); with Staphylococcus aureus [16], 1 µg/mL (≈ 2.95 µM). The MIC in the experiment with Salmonella typhimurium came to 8 µg/mL (≈ 23.6 µM); in the experiment with Staphylococcus aureus [20], 2 µg/mL (≈ 5.9 µM). For the same molecule, the Ratio in the experiment with Staphylococcus aureus [3] is reported as 4; with Staphylococcus aureus [5], 64. Besides, the inhibition in vivo at 50 mg/kg came to 50.9% with Mus musculus [4]; 35.2% with Mus musculus [9]; 4.39% in the experiment on Mus musculus [13]; 26.9% in the experiment with Mus musculus [17]; 93.6% with Mus musculus [18]. The inhibition result in the experiment on Mus musculus [8] is “inactive”. For the same molecule, the inhibition in vivo at 25 mg/kg in the experiment on Mus musculus [19] is 39.3%. The inhibition in vivo at 12.5 mg/kg with Mus musculus [21] is 56.7%.

Turning to `N=C(N)N/N=C/c1cn(-c2ccc([N+](=O)[O-])cc2[N+](=O)[O-])nc1-c1ccc(Br)cc1`, the MIC against Escherichia coli [1] was 4 µg/mL (≈ 8.45 µM); with Pseudomonas aeruginosa [2], above 64 µg/mL; against Candida albicans it was 1 µg/mL (≈ 2.11 µM); against Staphylococcus aureus [6], 2 µg/mL (≈ 4.23 µM); in the experiment with Staphylococcus aureus [7], 2 µg/mL (≈ 4.23 µM); with Staphylococcus aureus [10], 2 µg/mL (≈ 4.23 µM). The MIC was 2 µg/mL (≈ 4.23 µM) against Staphylococcus aureus [11]; 2 µg/mL (≈ 4.23 µM) in the experiment on Escherichia coli [12]; 2 µg/mL (≈ 4.23 µM) against Streptococcus mutans; above 64 µg/mL in the experiment on Pseudomonas aeruginosa [14]; 2 µg/mL (≈ 4.23 µM) against Staphylococcus aureus [15]; 1 µg/mL (≈ 2.11 µM) with Staphylococcus aureus [16]. Also, the minimal inhibitory concentration (MIC) was 4 µg/mL (≈ 8.45 µM) against Salmonella typhimurium and 2 µg/mL (≈ 4.23 µM) in the experiment on Staphylococcus aureus [20]. For the same molecule, the Ratio in the experiment on Staphylococcus aureus [5] was determined as 64; in the experiment on Staphylococcus aureus [22], 4; in the experiment on Staphylococcus aureus [23], 2; with Escherichia coli [24], 4. Besides, in the experiment on Mus musculus [18], the inhibition in vivo at 50 mg/kg came to 69.6%.

As for `Cc1ccc(-c2nn(-c3ccc([N+](=O)[O-])cc3[N+](=O)[O-])cc2/C=N/NC(=N)N)cc1`, the MIC in the experiment on Escherichia coli [1] is 4 µg/mL (≈ 9.79 µM); in the experiment with Pseudomonas aeruginosa [2] it was above 64 µg/mL; in the experiment on Candida albicans, 2 µg/mL (≈ 4.9 µM); with Staphylococcus aureus [6], 2 µg/mL (≈ 4.9 µM); with Staphylococcus aureus [7] it was 2 µg/mL (≈ 4.9 µM); in the experiment on Staphylococcus aureus [10], 2 µg/mL (≈ 4.9 µM). The MIC against Staphylococcus aureus [11] is 2 µg/mL (≈ 4.9 µM); against Escherichia coli [12], 2 µg/mL (≈ 4.9 µM); in the experiment on Streptococcus mutans, 4 µg/mL (≈ 9.79 µM); against Pseudomonas aeruginosa [14] it was above 64 µg/mL; against Staphylococcus aureus [15] it was 2 µg/mL (≈ 4.9 µM); against Staphylococcus aureus [16], 2 µg/mL (≈ 4.9 µM). Further, the MIC against Salmonella typhimurium was found to be 4 µg/mL (≈ 9.79 µM); in the experiment on Staphylococcus aureus [20], 2 µg/mL (≈ 4.9 µM). In addition, the Ratio with Staphylococcus aureus [25], in the experiment with Staphylococcus aureus [26] and with Staphylococcus aureus [23] was 2 each time. The inhibition in vivo at 50 mg/kg in the experiment with Mus musculus [18] stood at 87.4%.

Turning to `COc1ccc2c(c1)c(CC(=O)O)c(C)n2C(=O)c1ccc(Cl)cc1` [INDOMETHACIN], the inhibition in vivo at 50 mg/kg worked out at 9.93% with Mus musculus [27]; 23% in the experiment on Mus musculus [4]; 26.9% in the experiment with Mus musculus [9]; 34.9% with Mus musculus [13]; 29.7% with Mus musculus [17]; 45.2% in the experiment with Mus musculus [18]. Besides, the inhibition entry in the experiment on Mus musculus [8] was “inactive”. The inhibition in vivo at 25 mg/kg in the experiment on Mus musculus [19] amounted to 53.9%. Moreover, the inhibition in vivo at 12.5 mg/kg with Mus musculus [21] was found to be 56.3%.
